Results: ChEMBL document CHEMBL1629713, “Discovery of benzoylisoindolines as a novel class of potent, selective and orally active GlyT1 inhibitors” (Bioorg Med Chem Lett, 2010)
In brackets after ≈: the same amount, converted by molar mass.

Columns and labels:
[1] = Aqueous solubility of the compound by lyophilisate solubility assay; format: physicochemical; details: buffer
Procedure, shortened: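 LYSA: compound in DMSO solution lyophilized, then dissolved in 0.05 M phosphate buffer pH 6.5, stirred 1 h and shaken 2 h; solubility in µg/ml.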

[2] = biological target: T1, Sodium- and chloride-dependent glycine transporter 1 (Homo sapiens, UniProt P48067); assay: Inhibition of human GlyT1 expressed in CHO cells assessed as inhibition of [3H]glycine uptake by liquid scintillation counting; format: cell-based
T1 sequence (P48067 whole entry): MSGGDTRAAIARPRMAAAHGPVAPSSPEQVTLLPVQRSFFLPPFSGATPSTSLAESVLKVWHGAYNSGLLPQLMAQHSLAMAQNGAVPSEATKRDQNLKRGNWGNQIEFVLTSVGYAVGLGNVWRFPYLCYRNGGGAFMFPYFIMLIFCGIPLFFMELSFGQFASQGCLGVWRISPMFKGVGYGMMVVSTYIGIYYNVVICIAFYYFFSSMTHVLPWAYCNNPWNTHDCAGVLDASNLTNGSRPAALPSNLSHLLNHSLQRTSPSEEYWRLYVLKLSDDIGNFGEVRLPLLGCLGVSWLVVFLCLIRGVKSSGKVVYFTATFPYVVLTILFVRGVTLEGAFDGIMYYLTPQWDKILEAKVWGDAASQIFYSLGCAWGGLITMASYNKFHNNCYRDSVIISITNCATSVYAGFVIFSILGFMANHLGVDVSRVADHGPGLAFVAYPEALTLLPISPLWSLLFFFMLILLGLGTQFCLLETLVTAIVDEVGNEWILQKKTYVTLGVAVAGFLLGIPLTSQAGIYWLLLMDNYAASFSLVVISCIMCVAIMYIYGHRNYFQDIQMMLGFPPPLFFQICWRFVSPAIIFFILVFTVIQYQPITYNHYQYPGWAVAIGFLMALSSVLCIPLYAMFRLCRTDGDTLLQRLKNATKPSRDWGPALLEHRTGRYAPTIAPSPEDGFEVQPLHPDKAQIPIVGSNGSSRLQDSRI
Procedure, shortened: (§1)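 [3H]-glycine uptake inhibition in cells transfected with human GlyT1 or human GlyT2 cDNA. EC50 values averaged from at least two independent experiments.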

[3] = biological target: T2, Sodium- and chloride-dependent glycine transporter 2 (Homo sapiens, UniProt Q9Y345); assay: Inhibition of human GlyT2 expressed in CHO cells assessed as inhibition of [3H]glycine uptake by liquid scintillation counting; format: cell-based; procedure, shortened: as §1
T2 sequence (Q9Y345 whole entry): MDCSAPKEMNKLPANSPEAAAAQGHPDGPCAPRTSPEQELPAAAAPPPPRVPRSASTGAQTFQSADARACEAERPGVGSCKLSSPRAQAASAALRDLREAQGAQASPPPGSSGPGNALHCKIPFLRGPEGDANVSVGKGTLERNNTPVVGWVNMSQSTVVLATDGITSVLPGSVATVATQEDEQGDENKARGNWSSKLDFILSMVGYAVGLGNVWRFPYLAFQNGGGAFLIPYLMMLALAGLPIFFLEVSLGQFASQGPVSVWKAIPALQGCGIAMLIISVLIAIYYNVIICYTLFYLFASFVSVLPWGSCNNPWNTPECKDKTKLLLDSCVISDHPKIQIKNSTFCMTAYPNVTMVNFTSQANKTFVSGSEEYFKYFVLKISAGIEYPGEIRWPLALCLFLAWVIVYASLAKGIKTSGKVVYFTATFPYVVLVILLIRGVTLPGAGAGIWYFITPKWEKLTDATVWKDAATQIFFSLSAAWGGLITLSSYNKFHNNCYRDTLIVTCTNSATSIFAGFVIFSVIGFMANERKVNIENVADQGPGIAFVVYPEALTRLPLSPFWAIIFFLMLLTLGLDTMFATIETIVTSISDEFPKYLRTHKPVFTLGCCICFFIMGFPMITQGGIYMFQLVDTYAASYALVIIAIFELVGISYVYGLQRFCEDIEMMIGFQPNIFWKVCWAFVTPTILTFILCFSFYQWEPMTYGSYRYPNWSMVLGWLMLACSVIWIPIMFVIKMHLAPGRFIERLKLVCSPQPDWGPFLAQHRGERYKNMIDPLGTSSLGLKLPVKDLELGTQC

[4] = Permeability of the compound by PAMPA; format: ADME; details: read-out: permeability
Procedure, shortened: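 PAMPA: permeation constant Pe (10^-6 cm/s) measured through artificial membranes.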

hERG (KCNH2) = hERG (KCNH2) (Homo sapiens, UniProt Q12809); assay: Inhibition of human ERG at 10 uM by patch clamp assay
Sequence of hERG (KCNH2) (Q12809 whole entry): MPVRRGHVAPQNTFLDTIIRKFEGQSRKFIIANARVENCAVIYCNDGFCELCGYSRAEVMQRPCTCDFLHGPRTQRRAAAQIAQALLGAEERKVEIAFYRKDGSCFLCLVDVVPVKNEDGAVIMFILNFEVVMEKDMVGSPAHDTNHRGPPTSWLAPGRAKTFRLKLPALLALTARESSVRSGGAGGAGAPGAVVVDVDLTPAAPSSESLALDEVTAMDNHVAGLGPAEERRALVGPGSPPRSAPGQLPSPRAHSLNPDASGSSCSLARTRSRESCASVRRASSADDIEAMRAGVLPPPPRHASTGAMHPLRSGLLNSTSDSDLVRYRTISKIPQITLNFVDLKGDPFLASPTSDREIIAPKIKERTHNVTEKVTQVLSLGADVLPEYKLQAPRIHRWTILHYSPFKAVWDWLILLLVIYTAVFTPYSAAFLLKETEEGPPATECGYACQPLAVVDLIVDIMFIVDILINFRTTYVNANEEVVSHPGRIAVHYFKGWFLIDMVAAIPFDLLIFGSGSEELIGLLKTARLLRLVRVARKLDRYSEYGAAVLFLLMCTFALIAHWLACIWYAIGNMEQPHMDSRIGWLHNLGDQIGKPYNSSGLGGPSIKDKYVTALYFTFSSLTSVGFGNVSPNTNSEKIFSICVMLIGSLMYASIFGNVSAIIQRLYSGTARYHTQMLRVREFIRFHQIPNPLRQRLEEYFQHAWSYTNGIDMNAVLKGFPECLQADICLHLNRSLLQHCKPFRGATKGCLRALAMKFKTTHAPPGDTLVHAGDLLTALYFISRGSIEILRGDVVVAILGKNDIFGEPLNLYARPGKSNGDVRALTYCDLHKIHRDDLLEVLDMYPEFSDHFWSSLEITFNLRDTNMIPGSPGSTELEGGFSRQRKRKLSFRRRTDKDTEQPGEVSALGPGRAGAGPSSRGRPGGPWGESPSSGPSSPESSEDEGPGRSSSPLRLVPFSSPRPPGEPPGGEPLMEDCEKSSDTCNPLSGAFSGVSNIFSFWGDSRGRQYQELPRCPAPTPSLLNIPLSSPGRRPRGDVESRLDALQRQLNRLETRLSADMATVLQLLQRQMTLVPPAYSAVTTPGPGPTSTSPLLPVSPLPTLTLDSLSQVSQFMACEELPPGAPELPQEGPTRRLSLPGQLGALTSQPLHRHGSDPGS
Procedure, shortened: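 hERG block measured by patch clamp at 10 µM; values averaged from at least two independent experiments.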

Mus musculus = assay: Antipsychotic activity in po dosed mouse assessed as inhibition of L-687414-induced hyperlocomotion after 60 mins; format: functional; details: 1 h, read-out: ID50 (the source's name)
Procedure, shortened: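 Mice given compound orally, n = 8 per group; hyperlocomotion induced by L-687,414. Horizontal activity counts recorded over a 60-min period and reported as group means. ID50 (mg/kg) derived from dose-dependent inhibition of the L-687,414-induced response.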

[5] = Clearance in rat; format: ADME, organism-based; details: in vivo
[6] = Volume of distribution in rat; format: ADME, organism-based; details: in vivo
[7] = Ratio of drug level in brain to plasma in rat; format: ADME; details: read-out: BPR
[8] = Oral bioavailability in rat; format: ADME, organism-based; details: in vivo

CS(=O)(=O)c1ccc(OCCC(F)(F)F)c(C(=O)N2Cc3ccc(C4CCOCC4)cc3C2)c1
solubility [1]: 334 µg/mL (≈ 671 µM)
EC50 [2]: 0.137 µM
EC50 [3]: > 30 µM
Papp [4]: 4.1 ×10⁻⁶ cm/s

CS(=O)(=O)c1ccc(OCc2ccccc2)c(C(=O)N2Cc3cc(C(F)(F)F)cnc3C2)c1
solubility [1]: 72 µg/mL (≈ 151 µM)
EC50 [2]: 0.805 µM
EC50 [3]: > 30 µM
Papp [4]: 0.8 ×10⁻⁶ cm/s

C[C@H](Oc1ccc(S(C)(=O)=O)cc1C(=O)N1Cc2ccc(-c3ccncc3)cc2C1)C(F)(F)F
solubility [1]: 25 µg/mL (≈ 51 µM)
EC50 [2]: 0.017 µM
EC50 [3]: > 30 µM
Papp [4]: 4.2 ×10⁻⁶ cm/s
inhibition at 10 µM (hERG (KCNH2)): 58%
ED50 (Mus musculus): 3 mg/kg

CS(=O)(=O)c1ccc(OCCC(F)(F)F)c(C(=O)N2Cc3cc(C(F)(F)F)cnc3C2)c1
solubility [1]: 513 µg/mL (≈ 1060 µM)
EC50 [2]: 0.111 µM
EC50 [3]: > 30 µM
Papp [4]: 4.3 ×10⁻⁶ cm/s
ED50 (Mus musculus): 3 mg/kg

C[C@H](Oc1ccc(S(C)(=O)=O)cc1C(=O)N1Cc2cnc(C(F)(F)F)cc2C1)C(F)(F)F
solubility [1]: 470 µg/mL (≈ 974 µM)
EC50 [2]: 0.132 µM
EC50 [3]: > 30 µM
Papp [4]: 3.9 ×10⁻⁶ cm/s

C[C@H](Oc1ccc(S(C)(=O)=O)cc1C(=O)N1Cc2ccc(N3CCCC3)cc2C1)C(F)(F)F
solubility [1]: < 1 µg/mL
EC50 [2]: 0.18 µM
EC50 [3]: 14.3 µM
Papp [4]: 0.8 ×10⁻⁶ cm/s

C[C@H](Oc1ccc(S(C)(=O)=O)cc1C(=O)N1Cc2ccc(N3CCOCC3)cc2C1)C(F)(F)F
solubility [1]: 355 µg/mL (≈ 712 µM)
EC50 [2]: 0.275 µM
EC50 [3]: > 30 µM
Papp [4]: 4.3 ×10⁻⁶ cm/s

C[C@H](Oc1ccc(S(C)(=O)=O)cc1C(=O)N1Cc2ccc(-c3ccccc3)cc2C1)C(F)(F)F
solubility [1]: 4 µg/mL (≈ 8.17 µM)
EC50 [2]: 0.013 µM
EC50 [3]: 12 µM
Papp [4]: 2.6 ×10⁻⁶ cm/s
inhibition at 10 µM (hERG (KCNH2)): 67%
ED50 (Mus musculus): 6 mg/kg

COc1cccc2c1CN(C(=O)c1cc(S(C)(=O)=O)ccc1O[C@@H](C)C(F)(F)F)C2
solubility [1]: 85 µg/mL (≈ 192 µM)
EC50 [2]: 1.94 µM
EC50 [3]: > 30 µM
Papp [4]: 4.8 ×10⁻⁶ cm/s

CS(=O)(=O)c1ccc(N2CCOCC2)c(C(=O)N2Cc3cc(C(F)(F)F)cnc3C2)c1
solubility [1]: 495 µg/mL (≈ 1090 µM)
EC50 [2]: 3 µM
EC50 [3]: > 30 µM
Papp [4]: 0.9 ×10⁻⁶ cm/s

CS(=O)(=O)c1ccc(-c2ccc(F)cc2)c(C(=O)N2Cc3ccc(C4CCOCC4)cc3C2)c1
solubility [1]: 15 µg/mL (≈ 31.3 µM)
EC50 [2]: 0.016 µM
EC50 [3]: > 30 µM
Papp [4]: 1.4 ×10⁻⁶ cm/s
inhibition at 10 µM (hERG (KCNH2)): 36%
ED50 (Mus musculus): 0.3 mg/kg

C[C@H](Oc1ccc(S(C)(=O)=O)cc1C(=O)N1Cc2ccc(C3CCCCO3)cc2C1)C(F)(F)F (stereo not given in full)
solubility [1]: < 1 µg/mL
EC50 [2]: 0.205 µM
EC50 [3]: > 30 µM
Papp [4]: 0.9 ×10⁻⁶ cm/s

C[C@H](Oc1ccc(S(C)(=O)=O)cc1C(=O)N1Cc2ccc(N3CCN(C)CC3)cc2C1)C(F)(F)F
solubility [1]: 490 µg/mL (≈ 958 µM)
EC50 [2]: 2.08 µM
EC50 [3]: > 30 µM
Papp [4]: 1.5 ×10⁻⁶ cm/s

Cc1cccc2c1CN(C(=O)c1cc(S(C)(=O)=O)ccc1O[C@@H](C)C(F)(F)F)C2
solubility [1]: 73 µg/mL (≈ 171 µM)
EC50 [2]: 3.36 µM
EC50 [3]: > 30 µM
Papp [4]: 4.2 ×10⁻⁶ cm/s

C[C@H](Oc1ccc(S(C)(=O)=O)cc1C(=O)N1Cc2cccc(C#N)c2C1)C(F)(F)F
solubility [1]: 259 µg/mL (≈ 591 µM)
EC50 [2]: 0.77 µM
EC50 [3]: > 30 µM
Papp [4]: 0.8 ×10⁻⁶ cm/s

C[C@H](Oc1ccc(S(C)(=O)=O)cc1C(=O)N1Cc2ccc(C(F)(F)F)cc2C1)C(F)(F)F
solubility [1]: 1 µg/mL (≈ 2.08 µM)
EC50 [2]: 0.021 µM
EC50 [3]: > 30 µM
Papp [4]: 0.7 ×10⁻⁶ cm/s
inhibition at 10 µM (hERG (KCNH2)): 59%
clearance [5]: 1.7 mL/min/kg
Vd [6]: 2.9 L/kg
Kp [7]: 1
bioavailability [8]: 23%
ED50 (Mus musculus): 2 mg/kg

C[C@H](Oc1ccc(S(C)(=O)=O)cc1C(=O)N1Cc2ccccc2C1)C(F)(F)F
solubility [1]: < 1 µg/mL
EC50 [2]: 2.54 µM
EC50 [3]: > 30 µM
Papp [4]: 0.8 ×10⁻⁶ cm/s

C[C@H](Oc1ccc(S(C)(=O)=O)cc1C(=O)N1Cc2ccc(C(F)(F)F)nc2C1)C(F)(F)F
solubility [1]: 429 µg/mL (≈ 889 µM)
EC50 [2]: 0.25 µM
EC50 [3]: > 30 µM
Papp [4]: 5.5 ×10⁻⁶ cm/s

CC(C)COc1ccc(S(C)(=O)=O)cc1C(=O)N1Cc2cc(C(F)(F)F)cnc2C1
solubility [1]: 445 µg/mL (≈ 1010 µM)
EC50 [2]: 0.03 µM
EC50 [3]: > 30 µM
Papp [4]: 5.5 ×10⁻⁶ cm/s
inhibition at 10 µM (hERG (KCNH2)): 37%

C[C@H](Oc1ccc(S(C)(=O)=O)cc1C(=O)N1Cc2ccc(-c3ccccn3)cc2C1)C(F)(F)F
solubility [1]: 30 µg/mL (≈ 61.2 µM)
EC50 [2]: 0.084 µM
EC50 [3]: > 30 µM
Papp [4]: 0.8 ×10⁻⁶ cm/s

CS(=O)(=O)c1ccc(-c2ccc(F)c(F)c2)c(C(=O)N2Cc3cc(C(F)(F)F)cnc3C2)c1
solubility [1]: 42 µg/mL (≈ 87.1 µM)
EC50 [2]: 0.03 µM
EC50 [3]: > 30 µM
Papp [4]: 6.4 ×10⁻⁶ cm/s
inhibition at 10 µM (hERG (KCNH2)): 38%
ED50 (Mus musculus): 1 mg/kg

CC(C)Oc1ccc(S(C)(=O)=O)cc1C(=O)N1Cc2cc(C(F)(F)F)cnc2C1
solubility [1]: 114 µg/mL (≈ 266 µM)
EC50 [2]: 0.07 µM
EC50 [3]: > 30 µM
Papp [4]: 4.1 ×10⁻⁶ cm/s
inhibition at 10 µM (hERG (KCNH2)): 10%
ED50 (Mus musculus): 1 mg/kg

COc1ccc2c(c1)CN(C(=O)c1cc(S(C)(=O)=O)ccc1O[C@@H](C)C(F)(F)F)C2
solubility [1]: 46 µg/mL (≈ 104 µM)
EC50 [2]: 0.18 µM
EC50 [3]: > 30 µM
Papp [4]: 2.7 ×10⁻⁶ cm/s
